SENP6 inh = SENP6 protease inhibitors, primary screen, biochemical, luminescence, uHTS; AID 2599, 2010; inhibition, % at 10 µM; actives 1.8% (n = 330,000); Recombinant SENP6 catalytic domain, aminoluciferin luminescence;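 active = inhibition above about 50% at the single tested dose, limit read from the data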;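 also: plate controls were DMSO wells with enzyme for no effect and DMSO wells lacking enzyme for full effect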
SENP7 inh = SENP7 protease inhibitors, primary screen, biochemical, luminescence, uHTS | recombinant SENP7, Z-RLRGG-aminoluciferin luminescence, 40 min | inhibition, % at 5 µM | actives 1.5% (n = 330,000) | AID 434973, 2010;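 active = inhibition above about 50% at the single test dose, limit read from the data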;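 also: plate controls were DMSO with enzyme for no effect and no enzyme buffer wells for full effect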
Target sequence (Q9BQF6 706-1050 limits assumed): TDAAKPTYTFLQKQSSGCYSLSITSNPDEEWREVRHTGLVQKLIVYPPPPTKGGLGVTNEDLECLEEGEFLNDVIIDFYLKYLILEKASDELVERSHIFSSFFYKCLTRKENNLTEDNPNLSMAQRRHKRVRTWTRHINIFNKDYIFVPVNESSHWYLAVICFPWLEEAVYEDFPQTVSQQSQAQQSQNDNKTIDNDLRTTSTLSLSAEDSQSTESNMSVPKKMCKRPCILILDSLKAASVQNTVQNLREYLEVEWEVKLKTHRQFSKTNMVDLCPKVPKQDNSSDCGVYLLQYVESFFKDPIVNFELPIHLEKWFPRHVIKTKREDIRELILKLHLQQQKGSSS
SENP8 block-1 = SENP8 protease inhibitors, primary screen, biochemical, luminescence. inhibition, % at 10 µM. actives 1.2% (n = 330,000). purified SENP8, Z-RLRGG-aminoluciferin cleavage. AID 2540, 2010; in the data active = inhibition above about 50%
SENP8 block-2 = human SENP8 protease inhibitors, primary screen, biochemical, fluorescence, Nedd8 protein substrate, uHTS. inhibition, % at 20 µM. actives 0.64% (n = 360,000). AID 602440, 2012. Sentrin-specific protease 8 (Homo sapiens), Q96LD8. recombinant SENP8; in the data active = inhibition mostly above about 40%, no sharp cut-off; inactive = mostly below about 27%
SENP1 inh = human SENP1 catalytic domain inhibitors, primary screen, biochemical, FRET, uHTS | Sentrin-specific protease 1 (Homo sapiens), Q9P0U3 | recombinant SENP1 catalytic domain, CyPet-SUMO1-YPet FRET cleavage | inhibition, % at 10 µM | actives 0.21% (n = 360,000) | AID 624204, 2012;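 active = inhibition at least 30% at 10 µM, raw YFP signal under a set limit, fluorescence ratio 0.5 to 1.5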;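 also: 0% = enzyme with DMSO and 100% = no enzyme wells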
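Test system: human SENP1 catalytic domain; medium: Tris pH 8 buffer plus EDTA, NaCl, BME, BSA, NP40, catalase; incubation: 50 min reaction at room temperature; technique: FRET, CFP and YFP emission; controls: no-enzyme low control and enzyme-plus-DMSO high control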
SENP8 confirm = SENP8 protease inhibitors, retest, confirmation, biochemical, luminescence, single concentration | shares compounds with SENP7 inh | Recombinant SENP8, Z-RLRGG-aminoluciferin luminescence, 60 min | inhibition, % at 12.5 µM | actives 40% (n = 6,200) | AID 488912, 2010;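 active = mean inhibition across replicates above about 50%, limit read from the data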
SENP6 confirm = SENP6 protease inhibitors, confirmation, biochemical, luminescence, single concentration; shares compounds with SENP7 inh; inhibition, % at 12.5 µM; recombinant SENP6, Z-RLRGG-aminoluciferin luminescence; actives 58% (n = 6,200)
SENP7 confirm = SENP7 protease inhibitors, retest, confirmation, biochemical, luminescence, single concentration | shares compounds with SENP7 inh | recombinant SENP7, Z-RLRGG-aminoluciferin luminescence, 40 min | inhibition, % at 12.5 µM | actives 69% (n = 6,200) | AID 488917, 2010
Casp3 SENP sel = caspase-3 protease inhibitors, confirmation, selectivity assay for SENP inhibitor project, biochemical, single concentration; inhibition, % at 12.5 µM; AID 488918, 2010; purified caspase-3, Z-DEVD-aminoluciferin luminescence, 60 min; shares compounds with SENP7 inh; actives 60% (n = 6,200);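 active = mean inhibition above about 50%, limit read from the data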;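 also: plate controls were enzyme with DMSO for no effect and wells without caspase-3 for full effect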
Luc interf = luminescence interference (SENP counter-screen); shares compounds with SENP7 inh; Pre-incubated SENP8/Z-RLRGG-aminoluciferin, luciferase luminescence interference; inhibition, % at 12.5 µM; actives 39% (n = 6,200); AID 488919;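 active = mean inhibition above about 50% when retested at one dose, limit read from the data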;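 also: plate controls were DMSO wells with completed reaction for no effect and substrate without enzyme for full effect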
The depositor's hits bear a star. Sampled rows, rich in hits. Any-hit rate of the full collection: about 2.5%.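 The calls were made as follows, unless noted: active = mean inhibition above about 50% in the one-dose retest (limit read from the data); inactive = the rest.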

Results for CCOC(=O)C1(CCc2ccccc2)CCN(Cc2ccc3c(c2)OCCO3)CC1 ?
SENP6 inh: 70.0*; SENP7 inh: 8.7; SENP8 block-1: -7.6; SENP8 block-2: 15.6; SENP1 inh: 1.9; SENP8 confirm: 10.0; SENP6 confirm: 1.0; SENP7 confirm: -4.0; Casp3 SENP sel: 2.7; Luc interf: -2.2

How did OCC[n+]1c2ccccc2nc2ccc(N3CCOCC3)cc21 do in these assays?
SENP6 inh: 52.4*; SENP7 inh: 21.9; SENP8 block-1: 38.3; SENP8 block-2: 30.7; SENP1 inh: 0.3; SENP8 confirm: 49.4; SENP6 confirm: 67.7*; SENP7 confirm: 39.6; Casp3 SENP sel: 48.4; Luc interf: 18.1

What do the screens show for `COc1ccc(-n2c(O)c(C(C)=NCCc3c[nH]c4ccccc34)c(=O)[nH]c2=O)cc1`?
SENP6 inh: -18.2; SENP7 inh: -7.9; SENP8 block-1: -6.9; SENP8 block-2: 10.1; SENP1 inh: -0.1

How did O=C(CCc1ccccc1)N1Cc2cc(N3CCOCC3)ccc2-n2nncc2C1 do in these assays?
SENP8 block-2: -5.0; SENP1 inh: 2.2

How did CCOC(=O)C1(CCc2ccccc2)CCN(Cc2ccc(NC(C)=O)cc2)CC1 do in these assays?
SENP6 inh: -9.1; SENP7 inh: -2.9; SENP8 block-1: -7.0; SENP8 block-2: 15.3; SENP1 inh: -1.0

What do the screens show for `CCC(C)NC(=O)c1c(N)n(CC2CCCO2)c2nc3ccccc3nc12` (stereo not drawn)?
SENP6 inh: 87.6*; SENP7 inh: 71.8*; SENP8 block-1: 83.0*; SENP8 block-2: -270.4; SENP1 inh: -20.1; SENP8 confirm: 7.3; SENP6 confirm: 40.7; SENP7 confirm: 33.9; Casp3 SENP sel: 9.2; Luc interf: 5.8

How did CCCCn1c(NC(=O)c2ccc(Br)o2)c(C(=O)OCC)c2nc3ccccc3nc21 do in these assays?
SENP6 inh: 75.3*; SENP7 inh: 13.7; SENP8 block-1: 61.7*; SENP8 block-2: -372.4; SENP1 inh: -28.2

What do the screens show for `CCCCn1nnnc1C(c1cccs1)N1CCC2(CC1)C(=O)NCN2c1ccccc1` (stereo not drawn)?
SENP8 block-2: 12.8; SENP1 inh: 1.0

Results for Cc1[nH]n(-c2ccccc2)c(=O)c1C(c1ccc([N+](=O)[O-])cc1)c1c(C)[nH]n(-c2ccccc2)c1=O ?
SENP6 inh: 12.1; SENP7 inh: 19.8; SENP8 block-1: 2.7; SENP8 block-2: 90.1*; SENP1 inh: 2.9

Results for Cc1cccc(NP2(=O)NCCCN2)c1 ?
SENP8 block-2: 8.6; SENP1 inh: 2.9

What do the screens show for `CCOC(=O)[C@]12Cc3cc(Cl)ccc3[C@H]1N(C1CCCCC1)C(=O)c1ccccc12`?
SENP8 block-2: 5.0; SENP1 inh: -2.4
